Source: PubChem
FGF22 binding: shifts melting point of recombinant human FGF22; AID 651658; recombinant FGF22 thermal shift, SYPRO orange fluorescence; percent of sucrose octasulfate shift, DMSO zero; 340,000 compounds, 1.5% hits; Q9HCT0; activity (Tm shift, normalised), % at 9.99 µM;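 active = mean Tm shift, scaled 0 neutral to 100 positive control, at about 1.3% or above, every replicate too, limit read from the data; inconclusive = no clear call, values can overlap the other calls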
DENV2 CPE: DENV2-induced cell death inhibition; AID 651640; CPE inhibition, % at 9.99 µM; 350,000 compounds, 1.7% hits; DENV2-infected cells, cytopathic effect rescue, plate reader; in the data active = CPE inhibition above about 20%, passing the limit was not always enough; inconclusive = no clear call, values can overlap the other calls; tested in BHK-21 cells;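 note: 0% = median of neutral control wells and 100% = median of positive control wells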
ERAP1 inh: inhibitors of human ERAP1 aminopeptidase. recombinant ERAP1, Leu-AMC fluorescence, 60 min. inhibition, % at 10.7 µM. 340,000 compounds, 0.15% hits;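 active = mean replicate inhibition of at least 30%, or all replicates individually reaching that 30% level; inactive = mean below 30% and not every replicate reaching it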;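 note: 0% = neutral control wells and 100% = L-leucinethiol positive control wells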
E-sel inducer: induces E-selectin expression in human endothelial cells; AID 686992; 260,000 compounds, 0.37% hits; HUVEC E-selectin immunofluorescence imaging; normalized: neutral wells 0, TNF-alpha wells 100; activation, % at 7.58 µM; P16581;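 active = mean E-selectin-positive cell signal at least 10% of the positive control, reached in at least 60% of replicates, without over 20% cell loss; inconclusive = no rule given, readout overlaps actives, possibly toxicity-flagged; inactive = the rest, including those meeting only one limit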
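System: HUVEC / Compound: single concentration / Signal: immunofluorescence imaging / Read-out: percent E-selectin-positive cells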
F508del corr: CFTR F508del correction in bronchial cells; 350,000 compounds, 0.36% hits; activity (quench increase), % at 7.58 µM; CFBE cells, YFP halide quenching; stimulated with forskolin plus potentiator P3; % fluorescence drop versus neutral controls;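 active = mean added fluorescence quench of at least 8% versus neutral control, with both replicates also reaching 8%; inconclusive = only one of the mean or replicate conditions met; inactive = mean below 8% and not both replicates reaching 8%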;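 note: cells transiently co-express mutant CFTR-F508del with the halide-sensitive YFP; corrector assay measuring rescue of mutant channel to the surface after 24 h compound exposure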
* marks the source's active call; other numbers are inactive results; ? = inconclusive; . = not tested or not shown. A selection: hits, their analogues and other compounds. The true share with any hit is near 3.7%.

SMILES	FGF22 binding	DENV2 CPE	ERAP1 inh	E-sel inducer	F508del corr
COc1cccc(S(=O)(=O)N2CC3(CN[C@@H](CO)c4[nH]c5cc(OC)ccc5c43)C2)c1	0	15	-1	0	2
CCC(C)N(C(=O)CSc1ccc(NC(C)=O)cc1)C1CCS(=O)(=O)C1 (configuration not stated)	43*	2	3	2	3
CN(c1ccccc1)S(=O)(=O)c1cccc(NC(=O)CSc2nccc(=O)[nH]2)c1	43*	9	-1	0	1
COc1ccc(S(=O)(=O)N(C)C[C@H]2Oc3c(NC(=O)Nc4ccc(C(F)(F)F)cc4)cccc3C(=O)N([C@@H](C)CO)C[C@@H]2C)cc1	0	9	2	.	0
COc1ccc(S(=O)(=O)N2CCC3(CC2)CN(Cc2ccccc2OC)[C@@H](CO)c2[nH]c4cc(OC)ccc4c23)cc1	0	8	0	-1	-1
CCOC(=O)c1c(C)[nH]c(C)c1C(=O)COC(=O)c1cc(OC)cc(OC)c1	59*	.	-7	0	-1
COc1cc(OC)c2c(-c3cccc(-c4ccc(NC(C)=O)cc4)c3)cc(=O)oc2c1	0	-3	.	.	6
COc1ccc(NC(=O)N(C)C[C@H]2OCCCC[C@@H](C)Oc3ccc(NC(=O)C4CCCCC4)cc3C(=O)N([C@H](C)CO)C[C@H]2C)cc1	0	1	2	0	2
COc1ccc(CN(C)C[C@@H]2Oc3ccc(NS(=O)(=O)c4ccc(F)cc4)cc3CC(=O)N([C@H](C)CO)C[C@@H]2C)cc1	0	23*	1	-17	0
COc1ccc(S(=O)(=O)N(C)C[C@H]2Oc3ccc(NC(=O)c4ccncc4)cc3C(=O)N([C@H](C)CO)C[C@@H]2C)cc1	0	?	1	54*	0
O=C(O)CNC(=O)c1ccc(NS(=O)(=O)c2ccc3ccccc3c2)cc1	0	31*	-2	.	1
C[C@@H]1CN([C@@H](C)CO)C(=O)c2cc(NC(=O)C3CCCCC3)ccc2O[C@@H](C)CCCCO[C@@H]1CN(C)C(=O)Nc1ccc(F)cc1	-1	-4	1	0	-1
CC(C)NC(=O)N1CC[C@H]2[C@@H]1c1cc(Br)ccc1N(C)[C@H]2CO	0	?	-2	0	-2
NCCNc1ccc2nnnn2n1	43*	-7	2	1	1
N#C[C@@H]1[C@H](c2ccccc2-c2ccccc2)[C@@H](CO)N1C(=O)NC1CCCCC1	0	45*	-3	0	0
C[C@H]1CN([C@@H](C)CO)C(=O)c2c(c3ccccc3n2C)-c2ccccc2CO[C@@H]1CN(C)C(=O)c1ccncc1	0	1	-1	1	-3
C[C@@H]1CN([C@H](C)CO)C(=O)c2cccc(NC(=O)c3ccc(-c4nccs4)cc3)c2O[C@H]1CN(C)Cc1ccc(Oc2ccccc2)cc1	0	-6	-5	75*	3
CCc1nc2nc(C)c(NS(=O)(=O)c3ccc(Br)s3)c(=O)n2[nH]1	0	44*	3	.	-5
COc1ccc(C2NC(=O)NC(C)=C2C(=O)Nc2cccc(C)c2C)cc1 (configuration not stated)	0	60*	2	0	6
COc1ccccc1C#Cc1ccc([C@@H]2[C@@H](CO)N3CCCCN(C(=O)C4CC4)C[C@H]23)cc1	1	-6	5	.	0
C[C@@H]1CN([C@H](C)CO)C(=O)c2cccc(NC(=O)c3ccncc3)c2O[C@@H]1CN(C)S(=O)(=O)c1cccs1	0	26*	0	-8	1
COc1ccc(CN(C)C[C@H]2OCCCC[C@@H](C)Oc3ccc(NS(=O)(=O)c4ccccc4)cc3C(=O)N([C@@H](C)CO)C[C@H]2C)cc1	0	34*	-3	0	0
COc1ccc(S(=O)(=O)N(C)C[C@H]2OCCCC[C@@H](C)Oc3ccc(NC(=O)Nc4cccc5ccccc45)cc3C(=O)N([C@@H](C)CO)C[C@@H]2C)cc1	1.3*	0	-5	1	1
COc1ccc2c(c1OC)OCC2C (configuration not stated)	0	4	2	2	8.1*
OC(COc1ccc2c(c1)OCO2)CN1CCN(c2ccccc2)CC1 (configuration not stated)	0	9	8	.	-4
SMILES	FGF22 binding	DENV2 CPE	ERAP1 inh	E-sel inducer	F508del corr
c1ccc(-c2ccccc2OCc2nnc3n2CCC3)cc1	43*	0	-2	.	0
Cc1cc(C)n(-c2nnc(Cl)c3ccccc23)n1	0	23*	-3	0	0
C[C@H](CO)N1C[C@H](C)[C@H](CN(C)S(=O)(=O)c2ccc(F)cc2)Oc2ccc(NC(=O)Nc3ccc(F)cc3)cc2CC1=O	0	?	2	3	-1
COc1ccccc1S(=O)(=O)N[C@@H]1C=C[C@@H](CC(=O)NCc2cccc(F)c2)O[C@@H]1CO	0	2	0	0	-1
CC(=O)N(C)C[C@H]1Oc2ncc(-c3ccc(C(=O)N(C)C)cc3)cc2C(=O)N([C@H](C)CO)C[C@@H]1C	.	-6	2	0	-2
C=CCC1c2cccc(C(=O)O)c2C(=O)N1c1cccc(C)c1 (configuration not stated)	0	4	-5	.	0
C=CCOC(=O)C1=C(C)NC(=S)NC1c1cccs1 (configuration not stated)	0	2	1	.	.
CC(=O)N[C@H]1CC[C@@H](CC(=O)NCC2CCCCC2)O[C@H]1CO	0	-5	-1	-1	-3
CC(=O)N(C)C[C@H]1Oc2ncc(C#Cc3ccccc3F)cc2C(=O)N([C@@H](C)CO)C[C@@H]1C	0	-1	1	-1	2
CC1CCN(C(=O)c2ccc(S(=O)(=O)N3CCCCCC3)cc2)CC1	0	12	-2	0	-3
CN1CCN(C(=O)C[C@H]2C[C@H]3c4cc(NC(=O)CC5CC5)ccc4O[C@H]3[C@@H](CO)O2)CC1	0	-2	3	1	-3
C[C@H]1CN([C@@H](C)CO)C(=O)c2cc(NC(=O)CCC(F)(F)F)ccc2O[C@@H]1CN(C)C(=O)Nc1cccc2ccccc12	0	-10	0	-4	-1
CC(C)OC(=O)N(C)C[C@@H]1OCc2ccccc2-c2ccccc2C(=O)N([C@H](C)CO)C[C@@H]1C	0	1	1	0	-3
O=C(NN=Cc1ccc([N+](=O)[O-])cc1)c1ccncc1	44*	11	2	0	-4
O=C(NCC1CCCO1)c1ccccc1OCc1ccc(F)cc1 (configuration not stated)	0	9	2	.	1
Cc1nc(SCC(=O)c2cc3ccccc3oc2=O)c(C#N)c(-c2cccs2)c1C(=O)Nc1ccccc1	43*	-2	3	-3	-3
CN(C)S(=O)(=O)c1ccc(Cl)c(C(=O)Nc2cccc([N+](=O)[O-])c2)c1	0	5	.	0	-6
CC(C)Oc1ccc(C(CC(=O)O)n2cnnn2)cc1 (configuration not stated)	43*	5	0	.	.
CO[C@H]1CN(C)C(=O)c2cc(NC(=O)NC3CCCC3)ccc2OC[C@@H](C)N(CC2CC2)C[C@H]1C	.	11	-2	0	-1
Cc1nc2c(OCCC3CCCCC3)cccn2c1N(C)C(=O)CCC1CCCC1	0	41*	1	0	-1
